What all share (format): functional, organism-based
Experiment [1] deals with Mus musculus. Briefly: Immuno-adjuvant activity in BALB/c mouse assessed as increase in anti-OVA Ig2a antibody in serum at 50 ug, sc administered on day 0, 14 and 28 and measured at 4 weeks in presence of chicken egg ovalbumin by ELISA. The following applies: dose 50.0 µg, time 6.0 weeks, in the assay text read “measured at 6 weeks” for “measured at 4 weeks”. A digest of the protocol: (§1)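 Female BALB/c mice (8–10 wk, six per group) immunized s.c. with OVA 20 μg ± adjuvant on days 0, 14, 28. Tail-vein serum taken before each dose and 2 wk after the last. ELISA on OVA-coated (0.1 μg/mL) plates in borate saline pH 8.2. Twofold serum dilutions in duplicate, overnight at 4 °C. HRP anti-mouse IgG/subclass applied 4 h, OPD substrate, read at 490 nm. Concentrations from reference-serum standard curves (4-parameter fit).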
A general note: In an ELISA, binding on a coated surface is turned into a signal by an enzyme label.

Experiment [2] relates to Mus musculus. The experiment in a line: Immuno-adjuvant activity in BALB/c mouse Splenocyte assessed as increase in CD4+ surface expression of PD-1 at 50 ug, sc administered on day 0, 14 and 28 and measured at week 6 post immunization by flow cytometry analysis. To be noted: dose 50.0 µg, time 6.0 weeks. The procedure, abridged:
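Female BALB/c mice (8–10 wk, six per group) given OVA 20 μg s.c. with adjuvant on days 0, 14, 28; spleens taken at week 6. Splenocytes stained with viability dye, Fc-blocked, surface-stained 30 min. For intracellular cytokines, cells stimulated 5 h with leukocyte activation cocktail plus GolgiPlug, then fixed/permeabilized. IL-21 detected with IL-21R Fc chimera. All steps at 4 °C. Read as MFI, mean ± SEM.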
On the technique in general: Flow cytometry measures light scatter and fluorescence of single cells or particles in a stream.

The subject of experiment [3] is Mus musculus. Briefly: Immuno-adjuvant activity in BALB/c mouse assessed as increase in anti-OVA IgG2a antibody in serum at 50 ug, sc administered on day 0, 14 and 28 and measured at 2 weeks in presence of chicken egg ovalbumin by ELISA. To be noted: dose 50.0 µg, time 6.0 weeks, in the assay text read “measured at 6 weeks” for “measured at 2 weeks”. The procedure, abridged: as §1

Experiment [4] relates to Mus musculus. The experiment in a line: Immuno-adjuvant activity in BALB/c mouse assessed as increase in anti-OVA IgG antibody in serum at 50 ug, sc administered on day 0, 14 and 28 and measured at 4 and 6 weeks in presence of chicken egg ovalbumin by ELISA. To be noted: dose 50.0 µg, time 4-6 weeks. A digest of the protocol: as §1

The source of these data is ChEMBL document CHEMBL5096226, “Structure-Activity Relationship Study of Momordica Saponin II Derivatives as Vaccine Adjuvants” (J Med Chem, 2022).

Calls of active or inactive are those of the source. The rule behind the calls is not given here.

`C[C@@H]1O[C@@H](O[C@H]2[C@H](O)[C@@H](C(=O)NCCCCCCCCCCC(=O)OCc3cccc(Oc4ccccc4)c3)O[C@@H](O[C@H]3CC[C@]4(C)[C@H]5CC=C6[C@@H]7CC(C)(C)CC[C@]7(C(=O)O[C@@H]7O[C@H](C)[C@H](O)[C@H](O)[C@H]7O[C@@H]7O[C@@H](C)[C@H](O[C@@H]8OC[C@@H](O)[C@H](O)[C@H]8O)[C@@H](O[C@@H]8O[C@H](CO)[C@@H](O)[C@H](O[C@@H]9OC[C@@H](O)[C@H](O)[C@H]9O)[C@H]8O)[C@H]7O)[C@H](O)C[C@@]6(C)[C@]5(C)CC[C@H]4[C@]3(C)C=O)[C@@H]2O[C@@H]2O[C@H](CO)[C@H](O)[C@H](O)[C@H]2O)[C@H](O)[C@H](O)[C@H]1O`: the outcome in experiment [1] and in experiment [2] was Active. On to `C[C@@H]1O[C@@H](O[C@H]2[C@H](O)[C@@H](C(=O)NCCCCCCCCCCCOCc3ccccc3)O[C@@H](O[C@H]3CC[C@]4(C)[C@H]5CC=C6[C@@H]7CC(C)(C)CC[C@]7(C(=O)O[C@@H]7O[C@H](C)[C@H](O)[C@H](O)[C@H]7O[C@@H]7O[C@@H](C)[C@H](O[C@@H]8OC[C@@H](O)[C@H](O)[C@H]8O)[C@@H](O[C@@H]8O[C@H](CO)[C@@H](O)[C@H](O[C@@H]9OC[C@@H](O)[C@H](O)[C@H]9O)[C@H]8O)[C@H]7O)[C@H](O)C[C@@]6(C)[C@]5(C)CC[C@H]4[C@]3(C)C=O)[C@@H]2O[C@@H]2O[C@H](CO)[C@H](O)[C@H](O)[C@H]2O)[C@H](O)[C@H](O)[C@H]1O`, for which the result in experiment [3] and in experiment [4] was Active. `COc1cc(COC(=O)CCCCCCCCCCNC(=O)[C@H]2O[C@@H](O[C@H]3CC[C@]4(C)[C@H]5CC=C6[C@@H]7CC(C)(C)CC[C@]7(C(=O)O[C@@H]7O[C@H](C)[C@H](O)[C@H](O)[C@H]7O[C@@H]7O[C@@H](C)[C@H](O[C@@H]8OC[C@@H](O)[C@H](O)[C@H]8O)[C@@H](O[C@@H]8O[C@H](CO)[C@@H](O)[C@H](O[C@@H]9OC[C@@H](O)[C@H](O)[C@H]9O)[C@H]8O)[C@H]7O)[C@H](O)C[C@@]6(C)[C@]5(C)CC[C@H]4[C@]3(C)C=O)[C@H](O[C@@H]3O[C@H](CO)[C@H](O)[C@H](O)[C@H]3O)[C@@H](O[C@@H]3O[C@@H](C)[C@H](O)[C@@H](O)[C@H]3O)[C@@H]2O)cc(OC)c1`: the result in experiment [1] was Active.

As to `C[C@@H]1O[C@@H](O[C@H]2[C@H](O)[C@@H](C(=O)NCCCCCCCCCCNC(=O)c3ccccc3)O[C@@H](O[C@H]3CC[C@]4(C)[C@H]5CC=C6[C@@H]7CC(C)(C)CC[C@]7(C(=O)O[C@@H]7O[C@H](C)[C@H](O)[C@H](O)[C@H]7O[C@@H]7O[C@@H](C)[C@H](O[C@@H]8OC[C@@H](O)[C@H](O)[C@H]8O)[C@@H](O[C@@H]8O[C@H](CO)[C@@H](O)[C@H](O[C@@H]9OC[C@@H](O)[C@H](O)[C@H]9O)[C@H]8O)[C@H]7O)[C@H](O)C[C@@]6(C)[C@]5(C)CC[C@H]4[C@]3(C)C=O)[C@@H]2O[C@@H]2O[C@H](CO)[C@H](O)[C@H](O)[C@H]2O)[C@H](O)[C@H](O)[C@H]1O`, the result in experiment [3] was Active.

As to `C[C@@H]1O[C@@H](O[C@H]2[C@H](O)[C@@H](C(=O)NCCCCCCCCCCCOC(=O)c3ccccc3)O[C@@H](O[C@H]3CC[C@]4(C)[C@H]5CC=C6[C@@H]7CC(C)(C)CC[C@]7(C(=O)O[C@@H]7O[C@H](C)[C@H](O)[C@H](O)[C@H]7O[C@@H]7O[C@@H](C)[C@H](O[C@@H]8OC[C@@H](O)[C@H](O)[C@H]8O)[C@@H](O[C@@H]8O[C@H](CO)[C@@H](O)[C@H](O[C@@H]9OC[C@@H](O)[C@H](O)[C@H]9O)[C@H]8O)[C@H]7O)[C@H](O)C[C@@]6(C)[C@]5(C)CC[C@H]4[C@]3(C)C=O)[C@@H]2O[C@@H]2O[C@H](CO)[C@H](O)[C@H](O)[C@H]2O)[C@H](O)[C@H](O)[C@H]1O`, the outcome in experiment [3] and in experiment [4] was Active.
